Results as given in ChEMBL document CHEMBL1149797, “Synthesis and in vitro antibacterial activities of novel oxazolidinones” (Eur J Med Chem, 2008).
In brackets after ≈: the same amount, converted by molar mass.

Key:
Bacillus cereus = assay: Antibacterial activity against Bacillus cereus ATCC 11778 by broth microdilution technique; assay type: functional
In short: (§1)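 Broth microdilution per CLSI (NCCLS) guidelines. Compounds were dissolved in DMSO with water added to give an 80% DMSO stock, then diluted 1:10 to working solutions in water or medium. They were tested at 0.125, 0.25, 0.5, 1, 2, 4, 8 and 16 (two-fold series) against the final inoculum. Each run included sterility controls and vehicle controls (plain medium; 4%, 2%, 1% DMSO). MIC was read as growth inhibition.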

Staphylococcus aureus [1] = assay: Antibacterial activity against Staphylococcus aureus ATCC 25923 by broth microdilution technique; assay type: functional; in short: as §1
[2] = system: Staphylococcus epidermidis; assay: Antibacterial activity against Staphylococcus epidermidis ATCC 155 by broth microdilution technique; assay type: functional; in short: as §1
Bacillus pumilus = assay: Antibacterial activity against Bacillus pumilus ATCC 14884 by broth microdilution technique; assay type: functional; in short: as §1
Enterococcus faecalis [3] = assay: Antibacterial activity against Enterococcus faecalis ATCC 35550 by broth microdilution technique; assay type: functional; in short: as §1
Streptococcus pyogenes = assay: Antibacterial activity against Streptococcus pyogenes ATCC 14289 by broth microdilution technique; assay type: functional; in short: as §1
Enterococcus faecalis [4] = assay: Antibacterial activity against Enterococcus faecalis ATCC 14506 by broth microdilution technique; assay type: functional; in short: as §1
Staphylococcus aureus [5] = assay: Antibacterial activity against Staphylococcus aureus ATCC 14154 by broth microdilution technique; assay type: functional
In short: (§2)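 Broth microdilution per NCCLS/CLSI. Compounds dissolved in DMSO with water added to give an 80% DMSO stock. Stock diluted 1:10 in 4-8% DMSO in water or medium to make the working solution. Tested at […]. Sterility controls run with each set. Inoculum viability controls included plain medium and 4%, 2% and 1% DMSO vehicle. MIC taken as growth inhibition.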

Enterococcus faecalis [6] = assay: Antibacterial activity against multidrug-resistant Enterococcus faecalis ATCC 700802 by broth microdilution technique; assay type: functional; in short: as §2
Staphylococcus aureus [7] = assay: Antibacterial activity against Staphylococcus aureus ATCC 9144 by broth microdilution technique; assay type: functional; in short: as §2
Staphylococcus aureus [8] = assay: Antibacterial activity against linezolid-resistant Staphylococcus aureus NRS 120 with G 2576T mutation by broth microdilution technique; assay type: functional; in short: as §2
Enterococcus faecium = assay: Antibacterial activity against vancomycin-resistant Enterococcus faecium ATCC 700221 by broth microdilution technique; assay type: functional; in short: as §2
Staphylococcus aureus [9] = assay: Antibacterial activity against methicillin-resistant Staphylococcus aureus ATCC 700699 by broth microdilution technique; assay type: functional; in short: as §2
Streptococcus pneumoniae = assay: Antibacterial activity against multidrug-resistant Streptococcus pneumoniae ATCC 700904 by broth microdilution technique; assay type: functional; in short: as §2
Staphylococcus aureus [10] = assay: Antibacterial activity against linezolid-resistant Staphylococcus aureus NRS 119 with G 2576T mutation by broth microdilution technique; assay type: functional; in short: as §2
Staphylococcus aureus [11] = assay: Antibacterial activity against Staphylococcus aureus ATCC 29213 by broth microdilution technique; assay type: functional; in short: as §2
[12] = Tmax in Sprague-Dawley rat at 10 mg/kg, iv; assay type: ADME, organism-based; set-up: dose 10 mg/kg, route intravenous; settings: in vivo
In short: (§3)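 Male Sprague-Dawley rats, 8-10 weeks old, fasted 18 h, with food returned 4 h post-dose and water free. The compound was given as a clear solution in PEG-400/cremophore/ethanol/propylene glycol/saline via the tail vein at 10 mg/kg. Retro-orbital blood went into heparinized tubes at intervals, and plasma was spun and analysed immediately by HPLC against spiked rat-plasma calibrators. Cmax, tmax, AUC0-∞ and t1/2 were derived.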

[13] = Cmax in Sprague-Dawley rat at 10 mg/kg, iv; assay type: ADME, organism-based; set-up: dose 10 mg/kg, route intravenous; settings: in vivo; in short: as §3
[14] = AUC in Sprague-Dawley rat at 30 mg/kg, po; assay type: ADME, organism-based; set-up: dose 30 mg/kg, route oral; settings: plasma
In short: (§4)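 Male Sprague-Dawley rats, 8-10 weeks old, fasted 18 h, fed again 4 h after dosing, water ad libitum. Oral dose of 30 mg/kg as a homogeneous suspension in 0.5% w/v CMC in normal saline. Serial retro-orbital samples into heparinized tubes; plasma separated at ambient temperature and assayed at once by HPLC with calibrators in drug-free rat plasma. Cmax, tmax, AUC0-∞ and t1/2 calculated.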

[15] = Bioavailability in Sprague-Dawley rat at 30 mg/kg, po; settings: in vivo
[16] = Tmax in Sprague-Dawley rat at 30 mg/kg, po; assay type: ADME, organism-based; set-up: dose 30 mg/kg, route oral; settings: in vivo; in short: as §4
[17] = Half life in Sprague-Dawley rat at 30 mg/kg, po; assay type: ADME, organism-based; set-up: dose 30 mg/kg, route oral; settings: in vivo; in short: as §4
[18] = AUC in Sprague-Dawley rat at 10 mg/kg, iv; assay type: ADME, organism-based; set-up: dose 10 mg/kg, route intravenous; settings: plasma; in short: as §3
[19] = Cmax in Sprague-Dawley rat at 30 mg/kg, po; assay type: ADME, organism-based; set-up: dose 30 mg/kg, route oral; settings: in vivo; in short: as §4
[20] = Half life in Sprague-Dawley rat at 10 mg/kg, iv; assay type: ADME, organism-based; set-up: dose 10 mg/kg, route intravenous; settings: in vivo
In short: as §3, with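 “The” for “Male Sprague-Dawley rats, 8-10 weeks old, fasted 18 h, with food returned 4 h post-dose and water free. The”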

[21] = Tmax in Sprague-Dawley rat at 25 mg/kg, po; assay type: ADME, organism-based; set-up: dose 25 mg/kg, route oral; settings: in vivo

| SMILES | MIC (Bacillus cereus) [µg/mL] | MIC (Staphylococcus aureus [1]) [µg/mL] | MIC [2] [µg/mL] | MIC (Bacillus pumilus) [µg/mL] | MIC (Enterococcus faecalis [3]) [µg/mL] | MIC (Streptococcus pyogenes) [µg/mL] | MIC (Staphylococcus aureus [5]) [µg/mL] | MIC (Staphylococcus aureus [8]) [µg/mL] | MIC (Enterococcus faecium) [µg/mL] | MIC (Staphylococcus aureus [9]) [µg/mL] | MIC (Streptococcus pneumoniae) [µg/mL] | MIC (Staphylococcus aureus [10]) [µg/mL] | other results |
| --- | --- | --- | --- | --- | --- | --- | --- | --- | --- | --- | --- | --- | --- |
| CC(=O)NC[C@H]1CN(c2ccc(N3CCN(C(=O)/C=C/c4ccc(CO)o4)CC3)c(F)c2)C(=O)O1 | 2 (≈ 4.11 µM) | 4 (≈ 8.22 µM) | 1 (≈ 2.06 µM) | 4 (≈ 8.22 µM) | 2 (≈ 4.11 µM) | 1 (≈ 2.06 µM) |  |  |  |  |  |  |  |
| CC(=O)NC[C@H]1CN(c2ccc(N3CCN(C(=O)/C=C/c4ccc([N+](=O)[O-])s4)CC3)c(F)c2)C(=O)O1 | 1 (≈ 1.93 µM) | 0.25 (≈ 0.483 µM) | ≤ 0.12 | 0.5 (≈ 0.966 µM) | 0.5 (≈ 0.966 µM) | 0.12 (≈ 0.232 µM) | 0.25 (≈ 0.483 µM) | 4 (≈ 7.73 µM) | 0.5 (≈ 0.966 µM) | 0.25 (≈ 0.483 µM) | ≤ 0.125 | 4 (≈ 7.73 µM) | MIC (Enterococcus faecalis [4]): 0.25 µg/mL (≈ 0.483 µM); MIC (Enterococcus faecalis [6]): 0.5 µg/mL (≈ 0.966 µM); MIC (Staphylococcus aureus [7]): 0.25 µg/mL (≈ 0.483 µM); MIC (Staphylococcus aureus [11]): 0.25 µg/mL (≈ 0.483 µM) |
| CC(=O)NC[C@H]1CN(c2ccc(N3CCN(C(=O)/C=C/c4ccoc4)CC3)c(F)c2)C(=O)O1 | 1 (≈ 2.19 µM) | 1 (≈ 2.19 µM) | 0.5 (≈ 1.1 µM) | 1 (≈ 2.19 µM) | 1 (≈ 2.19 µM) | 0.5 (≈ 1.1 µM) |  |  |  |  |  |  |  |
| CC(=O)NC[C@H]1CN(c2ccc(N3CCN(C(=O)/C=C/c4c[nH]c5ccccc45)CC3)c(F)c2)C(=O)O1 | 0.25 (≈ 0.495 µM) | 2 (≈ 3.96 µM) | 1 (≈ 1.98 µM) | 0.5 (≈ 0.989 µM) | 0.5 (≈ 0.989 µM) | 0.12 (≈ 0.237 µM) |  |  |  |  |  |  |  |
| CC(=O)NC[C@H]1CN(c2ccc(N3CCN(C(=O)/C=C/c4cccnc4)CC3)c(F)c2)C(=O)O1 | 1 (≈ 2.14 µM) | 1 (≈ 2.14 µM) | 0.5 (≈ 1.07 µM) | 1 (≈ 2.14 µM) | 2 (≈ 4.28 µM) | 0.5 (≈ 1.07 µM) |  |  |  |  |  |  |  |
| CC(=O)NC[C@H]1CN(c2ccc(N3CCN(C(=O)/C=C/c4ccc(C(=O)O)o4)CC3)c(F)c2)C(=O)O1 | > 16 | > 16 | > 16 | > 16 | > 16 | > 16 |  |  |  |  |  |  |  |
| CC(=O)NC[C@H]1CN(c2ccc(N3CCN(C(=O)/C=C/c4ccc(C=O)o4)CC3)c(F)c2)C(=O)O1 | 2 (≈ 4.13 µM) | 4 (≈ 8.26 µM) | 2 (≈ 4.13 µM) | 1 (≈ 2.06 µM) | 2 (≈ 4.13 µM) | 1 (≈ 2.06 µM) |  |  |  |  |  |  |  |
| CC(=O)NC[C@H]1CN(c2ccc(N3CCN(C(=O)/C=C/c4ccc(C(=O)[O-])o4)CC3)c(F)c2)C(=O)O1.[Na+] | > 16 | > 16 | > 16 | > 16 | > 16 | > 16 |  |  |  |  |  |  |  |
| CC(=O)NC[C@H]1CN(c2ccc([N+]3([O-])CCN(C(=O)/C=C/c4ccc([N+](=O)[O-])o4)CC3)c(F)c2)C(=O)O1 |  | 0.5 (≈ 0.966 µM) | 0.12 (≈ 0.232 µM) |  | 1 (≈ 1.93 µM) | 0.12 (≈ 0.232 µM) | 1 (≈ 1.93 µM) | 2 (≈ 3.86 µM) | 0.5 (≈ 0.966 µM) | 0.5 (≈ 0.966 µM) | 0.25 (≈ 0.483 µM) | 2 (≈ 3.86 µM) | Tmax [12]: 0 h; Cmax [13]: 9180 ng/mL; AUC [14]: 1870 ng·h/mL; bioavailability [15]: 60%; MIC (Enterococcus faecalis [6]): 1 µg/mL (≈ 1.93 µM); Tmax [16]: 10.2 min; half-life [17]: 58.2 min; AUC [18]: 1030 ng·h/mL; Cmax [19]: 1210 ng/mL; MIC (Staphylococcus aureus [11]): 1 µg/mL (≈ 1.93 µM); half-life [20]: 57 min |
| CC(=O)NC[C@H]1CN(c2ccc(N3CCN(C(=O)CO)CC3)c(F)c2)C(=O)O1 [EPEREZOLID] | 2 (≈ 5.07 µM) | 2 (≈ 5.07 µM) | 2 (≈ 5.07 µM) | 1 (≈ 2.54 µM) | 2 (≈ 5.07 µM) | 0.5 (≈ 1.27 µM) | 1 (≈ 2.54 µM) | > 16 | 1 (≈ 2.54 µM) | 1 (≈ 2.54 µM) | 0.5 (≈ 1.27 µM) | > 16 | MIC (Enterococcus faecalis [4]): 1 µg/mL (≈ 2.54 µM); MIC (Enterococcus faecalis [6]): 1 µg/mL (≈ 2.54 µM); MIC (Staphylococcus aureus [7]): 2 µg/mL (≈ 5.07 µM); MIC (Staphylococcus aureus [11]): 2 µg/mL (≈ 5.07 µM) |
| CC(=O)NC[C@H]1CN(c2ccc(N3CCOCC3)c(F)c2)C(=O)O1 [LINEZOLID] | 2 (≈ 5.93 µM) |  | 1 (≈ 2.96 µM) | 0.5 (≈ 1.48 µM) |  | 1 (≈ 2.96 µM) | 1 (≈ 2.96 µM) | > 16 | 1 (≈ 2.96 µM) | 1 (≈ 2.96 µM) | 0.25 (≈ 0.741 µM) | > 16 | Tmax [12]: 0 h; Tmax [21]: 18.6 min |
